Test results published in publication PMC7042484 (Redox Biology, 2020).
Entries after “also recorded” stand apart in the source; their conditions may differ.

Legend:
bacterial NOX5 [1] = target: T1, bacterial NOX5 (Cylindrospermum stagnale, UniProt K9WT99); test: MCLA assay on NOX5 membranes; assay type: biochemical
T1 sequence (K9WT99 1-693): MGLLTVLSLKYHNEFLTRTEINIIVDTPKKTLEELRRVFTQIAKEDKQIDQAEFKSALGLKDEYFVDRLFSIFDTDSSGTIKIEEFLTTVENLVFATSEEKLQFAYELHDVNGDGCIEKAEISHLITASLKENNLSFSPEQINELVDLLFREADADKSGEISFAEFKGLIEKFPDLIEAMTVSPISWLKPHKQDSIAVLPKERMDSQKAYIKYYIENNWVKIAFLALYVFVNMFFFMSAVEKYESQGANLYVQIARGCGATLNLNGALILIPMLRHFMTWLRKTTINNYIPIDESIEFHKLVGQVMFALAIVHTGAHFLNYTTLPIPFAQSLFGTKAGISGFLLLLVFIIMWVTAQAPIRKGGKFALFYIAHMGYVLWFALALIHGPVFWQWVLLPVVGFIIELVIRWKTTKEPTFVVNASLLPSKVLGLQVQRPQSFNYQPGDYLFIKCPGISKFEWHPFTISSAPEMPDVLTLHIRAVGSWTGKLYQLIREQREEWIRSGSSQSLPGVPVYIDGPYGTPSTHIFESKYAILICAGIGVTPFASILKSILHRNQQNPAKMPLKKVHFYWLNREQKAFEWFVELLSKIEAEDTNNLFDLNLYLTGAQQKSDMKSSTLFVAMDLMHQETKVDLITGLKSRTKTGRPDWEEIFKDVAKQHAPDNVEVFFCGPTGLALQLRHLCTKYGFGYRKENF
Method in brief: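 E. coli membranes carrying FLAG-(His)8-SUMO-tagged C. stagnale NOX5, 12 μg, in PBS with 1 mM CaCl2, 0.5 μM FAD and 1 μM MCLA. Compound (100 μM single point, or concentration series) 10 min at 25 °C. Started with 200 μM NADPH; chemiluminescence read. Membranes lacking NOX5 set noise level. IC50 by sigmoidal fit, % of untreated control.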

human NOX2 [2] = target: T2, human NOX2 (Homo sapiens, UniProt P04839); test: MCLA assay on NOX2 membranes; assay type: biochemical; conditions: 100 μM compound
T2 sequence (P04839 2-570 limits assumed): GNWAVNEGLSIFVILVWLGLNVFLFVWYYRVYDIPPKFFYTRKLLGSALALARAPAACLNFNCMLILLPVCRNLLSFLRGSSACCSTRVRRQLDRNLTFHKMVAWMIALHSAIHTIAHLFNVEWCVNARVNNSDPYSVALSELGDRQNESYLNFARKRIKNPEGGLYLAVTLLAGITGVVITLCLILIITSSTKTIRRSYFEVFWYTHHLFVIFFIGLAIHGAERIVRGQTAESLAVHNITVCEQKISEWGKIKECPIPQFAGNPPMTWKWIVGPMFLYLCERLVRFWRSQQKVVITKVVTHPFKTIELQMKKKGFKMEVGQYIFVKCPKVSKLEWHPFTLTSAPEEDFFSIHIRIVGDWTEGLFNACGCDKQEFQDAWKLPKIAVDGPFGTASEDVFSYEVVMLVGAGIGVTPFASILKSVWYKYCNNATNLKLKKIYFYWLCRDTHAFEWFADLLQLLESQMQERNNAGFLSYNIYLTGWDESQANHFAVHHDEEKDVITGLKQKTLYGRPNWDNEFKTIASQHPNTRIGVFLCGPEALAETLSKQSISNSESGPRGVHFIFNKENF
T2 sequence (P13498 2-195 partner limits assumed): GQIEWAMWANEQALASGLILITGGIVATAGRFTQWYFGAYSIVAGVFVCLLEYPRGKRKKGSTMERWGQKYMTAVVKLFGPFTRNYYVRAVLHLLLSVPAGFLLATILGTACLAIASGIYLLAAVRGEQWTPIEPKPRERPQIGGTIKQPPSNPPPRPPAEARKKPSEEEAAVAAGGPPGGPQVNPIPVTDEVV

human NOX4 = target: T3, human NOX4 (Homo sapiens, UniProt Q9NPH5); test: Initial evaluation on NOX4 membrane preparations; assay type: biochemical; conditions: for inhibition of NOX4 (in words): 100 μM compound, membranes
T3 sequence (Q9NPH5 1-578): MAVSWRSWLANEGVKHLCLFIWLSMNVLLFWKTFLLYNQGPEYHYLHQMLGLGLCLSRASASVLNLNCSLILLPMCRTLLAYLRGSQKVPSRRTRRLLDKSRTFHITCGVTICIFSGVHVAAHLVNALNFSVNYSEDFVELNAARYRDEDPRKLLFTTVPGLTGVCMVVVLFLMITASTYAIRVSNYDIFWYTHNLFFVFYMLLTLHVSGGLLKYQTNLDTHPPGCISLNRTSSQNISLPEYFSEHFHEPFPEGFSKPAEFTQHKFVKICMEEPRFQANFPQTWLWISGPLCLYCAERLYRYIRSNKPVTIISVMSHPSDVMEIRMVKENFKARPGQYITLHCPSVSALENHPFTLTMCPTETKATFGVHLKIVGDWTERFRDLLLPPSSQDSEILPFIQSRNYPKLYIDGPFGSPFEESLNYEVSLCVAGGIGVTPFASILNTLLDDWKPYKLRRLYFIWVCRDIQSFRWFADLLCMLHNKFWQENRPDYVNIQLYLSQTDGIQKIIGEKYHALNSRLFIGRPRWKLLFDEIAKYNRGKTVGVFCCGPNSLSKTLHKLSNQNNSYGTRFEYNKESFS
T3 sequence (P13498 2-195 partner limits assumed): T2 sequence (P13498 2-195 partner limits assumed)
Method in brief: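 NOX4-p22 membranes from transfected HEK293 EBNA-1 cells, compound 100 μM, 10 min preincubation at 4 °C in PBS. Amplex Red: 100 μg membranes, 12.5 μM Amplex Red, 0.02 U/ml HRP, 40 μM FAD, started with 40 μM NADPH, ex 572/em 583 nm. CBA: 50 μg membranes, 20 μM FAD, then 200 μM coumarin boronic acid and 50 μM NADPH, ex 320/em 430 nm.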

xanthine oxidase = xanthine oxidase (Bos taurus, UniProt P80457); test: Xanthine Oxidase assay; assay type: biochemical; conditions: 100 μM compound, hypoxanthine, Amplex Red/peroxidase
xanthine oxidase, sequence (P80457 whole entry): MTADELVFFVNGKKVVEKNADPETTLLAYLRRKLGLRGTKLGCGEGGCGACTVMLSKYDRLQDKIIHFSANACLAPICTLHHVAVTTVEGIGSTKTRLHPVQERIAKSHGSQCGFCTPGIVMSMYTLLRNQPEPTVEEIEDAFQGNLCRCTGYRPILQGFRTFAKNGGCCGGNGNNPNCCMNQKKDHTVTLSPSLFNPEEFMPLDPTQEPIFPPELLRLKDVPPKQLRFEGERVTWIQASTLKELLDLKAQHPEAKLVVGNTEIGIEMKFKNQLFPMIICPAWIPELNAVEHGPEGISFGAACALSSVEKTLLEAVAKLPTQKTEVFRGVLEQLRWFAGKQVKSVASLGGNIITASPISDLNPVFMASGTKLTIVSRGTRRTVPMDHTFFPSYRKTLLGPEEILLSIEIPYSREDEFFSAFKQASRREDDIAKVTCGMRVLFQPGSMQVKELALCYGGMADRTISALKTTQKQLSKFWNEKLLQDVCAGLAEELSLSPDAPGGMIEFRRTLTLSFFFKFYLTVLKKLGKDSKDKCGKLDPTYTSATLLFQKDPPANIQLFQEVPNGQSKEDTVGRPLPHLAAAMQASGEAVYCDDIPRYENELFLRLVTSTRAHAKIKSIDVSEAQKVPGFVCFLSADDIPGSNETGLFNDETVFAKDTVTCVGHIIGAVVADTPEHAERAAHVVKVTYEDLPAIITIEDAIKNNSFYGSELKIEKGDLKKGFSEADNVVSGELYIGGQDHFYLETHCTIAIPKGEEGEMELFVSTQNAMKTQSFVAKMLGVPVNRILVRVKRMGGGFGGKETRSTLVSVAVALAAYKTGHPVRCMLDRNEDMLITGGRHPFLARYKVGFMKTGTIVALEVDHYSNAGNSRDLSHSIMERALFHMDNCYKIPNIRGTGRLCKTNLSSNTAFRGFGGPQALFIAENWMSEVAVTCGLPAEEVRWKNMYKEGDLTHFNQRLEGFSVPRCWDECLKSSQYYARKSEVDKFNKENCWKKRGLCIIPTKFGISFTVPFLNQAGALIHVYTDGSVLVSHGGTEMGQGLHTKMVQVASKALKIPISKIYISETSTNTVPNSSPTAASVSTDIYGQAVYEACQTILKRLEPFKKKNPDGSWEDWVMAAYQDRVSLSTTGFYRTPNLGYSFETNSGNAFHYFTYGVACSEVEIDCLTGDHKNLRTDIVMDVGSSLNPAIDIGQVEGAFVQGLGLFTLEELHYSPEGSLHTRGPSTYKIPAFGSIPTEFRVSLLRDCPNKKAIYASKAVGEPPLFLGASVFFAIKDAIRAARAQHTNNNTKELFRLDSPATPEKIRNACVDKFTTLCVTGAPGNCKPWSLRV
Method in brief: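 Compound (100 μM) with xanthine oxidase, 100 μM Amplex Red, 0.4 U/mL horseradish peroxidase and 0.2 mM hypoxanthine. 15 min at 37 °C; H2O2-derived resorufin read by fluorescence, ex 530/em 590 nm.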

[3] = MCLA auto-oxidation assay; conditions: 100 μM compound
[4] = Amplex Red/peroxidase assay in the absence of a NOX enzyme; conditions: 100 μM compound, no NOX enzyme, NADPH present
Method in brief: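 Compound (100 μM) added to the Amplex Red/horseradish peroxidase H2O2 read-out with NADPH present but no NOX membranes, to probe reagent interference. Resorufin fluorescence read on a plate reader.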

bacterial NOX5 [5] = target: T1, bacterial NOX5; test: Initial evaluation on NOX5 membrane preparations; assay type: biochemical; conditions: for inhibition of NOX5 (in words): 100 μM compound, membranes
human NOX2 [6] = target: T2, human NOX2; test: Initial evaluation on NOX2 membrane preparations; assay type: biochemical; conditions: for inhibition of NOX2 (in words): 100 μM compound, membranes
[7] = target: T4, wild-type dehydrogenase domain of bacterial NOX5 (Cylindrospermum stagnale, UniProt K9WT99); test: NADPH-depletion assay on purified wild-type NOX5 dehydrogenase domain; assay type: biochemical
T4 sequence (K9WT99 413-693): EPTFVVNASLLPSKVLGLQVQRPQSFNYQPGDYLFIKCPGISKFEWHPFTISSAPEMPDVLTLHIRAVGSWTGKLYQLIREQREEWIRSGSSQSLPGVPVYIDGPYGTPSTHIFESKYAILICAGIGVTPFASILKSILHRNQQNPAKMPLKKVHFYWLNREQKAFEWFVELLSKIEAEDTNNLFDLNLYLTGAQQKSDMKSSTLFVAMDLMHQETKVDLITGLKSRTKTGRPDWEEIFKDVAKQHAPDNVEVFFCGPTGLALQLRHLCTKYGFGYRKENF

[8] = target: C-terminal mutant dehydrogenase domain of bacterial NOX5; test: NADPH-depletion assay on C-terminal mutant NOX5 dehydrogenase domain; assay type: biochemical, Cylindrospermum stagnale; conditions: uncompetitive, low-activity mutant of the dehydrogenase domain
[9] = target: full-length bacterial NOX5 (Cylindrospermum stagnale, UniProt K9WT99); test: biochemical
[10] = system: wild-type NOX5 dehydrogenase domain; test: Thermal shift analysis on purified NOX5 dehydrogenase domain; assay type: binding, Cylindrospermum stagnale; conditions: inflection temperature Ti, 35–95 °C
Method in brief: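 Wild-type purified NOX5 dehydrogenase domain, with or without ligand, heated from 35 °C to 95 °C over 3 min on a Tycho system; inflection temperature (Ti) determined.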

NOXs = test: Initial evaluation of NOX inhibitors, isoform not specified; assay type: biochemical; conditions: 100 μM compound
[11] = NADH-PMS superoxide-scavenging assay; conditions: 100 μM compound, PMS-NADH/nitroblue tetrazolium
Method in brief: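 Non-enzymatic superoxide generation in 16 mM Tris-HCl pH 8.0 with 80 μM nitroblue tetrazolium and 70 μM NADH plus compound (100 μM). Started with 5 μM phenazine methosulfate; 5 min at 25 °C; A560. SOD as positive control; lower absorbance than the negative control scored as scavenging.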

[12] = target: T5, wild-type dehydrogenase domain of NOX5 (Cylindrospermum stagnale, UniProt K9WT99); test: Microscale thermophoresis binding assay on purified NOX5 dehydrogenase domain
T5 sequence (K9WT99 413-693): T4 sequence (K9WT99 413-693)
Method in brief: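 Microscale thermophoresis with fluorescently labelled wild-type NOX5 dehydrogenase domain (~200 nM). Ligand given as 16 serial dilutions up to 6.4 mM in 50 mM Hepes, 240 mM NaCl, 0.5% glycerol, 250 μM FAD, 0.1% pluronic acid, pH 7.5. Incubated 10 min at 25 °C; recorded at 25 °C, red channel. Kd from binding isotherms, triplicate, standard deviation.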

SMILES	inhibition of the hydrogen peroxide-producing activity of xanthine oxidase (xanthine oxidase)	inhibition of NOX4 (in words) (human NOX4)	interference with MCLA auto-oxidation [3]	inhibition of NOX5 (in words) (bacterial NOX5 [5])	inhibition of NOX2 (in words) (human NOX2 [6])	superoxide scavenging [11]	further results
c1ccc2c(c1)[I+]c1ccccc1-2 [DPI, Diphenylene iodonium]	powerful inhibitions; also recorded: inhibits xanthine oxidase	full		full	full		IC50 (bacterial NOX5 [1]): 3280 ± 1320 nM; αKi ([7]; wild-type domain, exogenous FAD 300 μM): 127 ± 13 µM; αKi [8]: 0.42 ± 0.06 µM; Ki [9]: 980 ± 140 nM
CC1=C(O)C(=O)C=C2C1=CC=C1[C@@]2(C)CC[C@@]2(C)[C@@H]3C[C@](C)(C(=O)O)CC[C@]3(C)CC[C@]12C [celastrol]	powerful inhibitions	full	interfered with the MCLA auto-oxidation	full	full		stabilising effect in thermal shift analysis [10]: lack of any stabilising effect
CC(C)c1c(C(=O)Nc2ccccc2)c(-c2ccccc2)c(-c2ccc(F)cc2)n1CC[C@@H](O)C[C@@H](O)CC(=O)O [Atorvastatin]							inhibition at 100 µM (bacterial NOX5 [5]; read-out: inhibition of NOX5): ~50%
CC1=CC(=O)c2c(O)cccc2C1=O [plumbagin]							pattern of NOX inhibition (in words) (NOXs): assay-dependent inhibitory activities
CC1=NN(c2ccccc2)CC1 [3-methyl-1-phenyl-2-pyrazoline]	powerful inhibitions						
O=c1[nH]c2ccccc2c2ccccc12 [phenanthridinone, 6(5H)-phenanthridinone]						mild scavenging activities	pattern of NOX inhibition (in words) (NOXs): assay-dependent inhibitory activities
Cc1ccc(C(=O)Nc2ccc(S(=O)(=O)O)c3cc(S(=O)(=O)O)cc(S(=O)(=O)O)c23)cc1NC(=O)c1cccc(NC(=O)Nc2cccc(C(=O)Nc3cc(C(=O)Nc4ccc(S(=O)(=O)O)c5cc(S(=O)(=O)O)cc(S(=O)(=O)O)c45)ccc3C)c2)c1 [suramin]		full		full	full	strong superoxide scavenger	Ki [7]: 390 ± 50 nM; Kd [12]: 52200 ± 1100 nM; stabilising effect in thermal shift analysis [10]: lack of any stabilising effect
O=c1c2ccccc2[se]n1-c1ccccc1 [ebselen]	powerful inhibitions	full	substantial interference	full	full		interference on the Amplex Red/peroxidase assay [4]: substantial interference; stabilising effect in thermal shift analysis [10]: lack of any stabilising effect
C1CCC(C(CC2CCCCN2)C2CCCCC2)CC1 (stereo not drawn) [perhexiline]			interfered with the MCLA auto-oxidation	not against NOX5			inhibition at 100 µM (human NOX2 [6]; read-out: inhibition of NOX2): 40 to 70%; inhibition at 100 µM (human NOX4; read-out: inhibition of NOX4): 40 to 70%

Second part, led by results:

inhibition of the hydrogen peroxide-producing activity of xanthine oxidase (xanthine oxidase)	SMILES	inhibition of NOX4 (in words) (human NOX4)	interference with MCLA auto-oxidation [3]	inhibition of NOX5 (in words) (bacterial NOX5 [5])	inhibition of NOX2 (in words) (human NOX2 [6])	superoxide scavenging [11]	further results
powerful inhibitions	CN(C)c1cccc(-c2c3c(=O)n(-c4ccccc4Cl)[nH]c3cc(=O)n2C)c1 [GKT137831]	strong NOX4 inhibitors	substantial interference				inhibition of NOX5 with the MCLA-based protocol (in words) (bacterial NOX5 [1]; 100 μM compound, MCLA assay): moderately active; inhibition of NOX2 with MCLA (in words) (human NOX2 [2]): moderately active; interference on the Amplex Red/peroxidase assay [4]: substantial interference
powerful inhibitions	CN(C)CCCN1c2ccccc2Sc2ccccc21 [promazine]						
powerful inhibitions	OCCN1CCN(CCCN2c3ccccc3Sc3ccc(Cl)cc32)CC1 [perphenazine]					mild scavenging activities	
powerful inhibitions	OCCN1CCN(CCCN2c3ccccc3Sc3ccc(C(F)(F)F)cc32)CC1 [fluphenazine]					mild scavenging activities	
